Screening data deposited in PubChem by The Scripps Research Institute Molecular Screening Center.
Only some compounds are listed: those with a hit (about 4.5% of all), similar ones and a draw of the others.
TAAR1 ag: human TAAR1 agonists, primary screen, Fluo-8 calcium fluorescence, CHO RD-HGA16 cells. Trace amine-associated receptor 1 (Homo sapiens), Q96RJ0. vehicle wells 0%, saturating PEA agonist 100%. activation, % at 3 µM. 0.99% of 360,000 active. AID 624467, 2012;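 active means activation above the mean activation of all test compounds in the run plus 3 SD, cut at about 38% in these data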
Target sequence (Q96RJ0 whole entry, looked up): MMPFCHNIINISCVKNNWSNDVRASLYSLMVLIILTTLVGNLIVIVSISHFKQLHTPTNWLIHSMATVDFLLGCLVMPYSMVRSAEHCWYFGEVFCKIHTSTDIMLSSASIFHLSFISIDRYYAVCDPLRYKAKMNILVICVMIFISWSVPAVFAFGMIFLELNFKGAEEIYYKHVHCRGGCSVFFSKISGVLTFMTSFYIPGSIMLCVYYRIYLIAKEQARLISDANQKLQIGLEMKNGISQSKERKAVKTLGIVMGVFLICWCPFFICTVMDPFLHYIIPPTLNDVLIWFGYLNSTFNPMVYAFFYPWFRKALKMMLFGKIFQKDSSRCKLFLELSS
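Repeats: no replicates (n 1) | Material: CHO-derived RD-HGA16 cells with stable Gα16 and human TAAR1 | Technique: Kinetic Fluo-8 calcium fluorescence | Schedule: 17-24 h seeding, 75 min 37 °C dye, 30 min RT | Evaluation: % activation from peak over basal fluorescence ratio, DMSO-to-PEA scaled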
CHO parental Ca: ATP-evoked calcium signal inhibitors, parental CHO, primary screen, counter-screen for OX1R antagonist project, cell-based, fluorescence, Fluo-8 calcium dye. 0.63% of 330,000 active. inhibition, % at 5.6 µM. parental CHO-K1, ATP-induced calcium, Fluo-8 fluorescence;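 active means inhibition above that plate's mean sample inhibition plus 3 SD, cut at about 26% in these data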;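 further: 0% = ATP-challenged DMSO wells and 100% = DMSO wells without ATP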
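Test system: untransfected parental CHO cell line. Compound: one dose, 5.6 µM nominal. Detection: intracellular calcium via Fluo-8 no-wash fluorescent dye. Measure: % inhibition. Benchmarks: ATP-challenged DMSO wells low, unchallenged DMSO wells high.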
OX1R antag-1: antagonists of human orexin 1 receptor (OX1R); Orexin/Hypocretin receptor type 1 (Homo sapiens), O43613; OX1R-expressing cells, FRET antagonist read-out; inhibition, % at 6.6 µM; 1.8% of 330,000 active; in the data active means inhibition mostly above about 38%, no sharp cut-off; inactive means mostly below about 40%;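 further: 0% = agonist challenge alone and 100% = reference antagonist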
TAAR1 antagonist: human TAAR1 antagonists, primary screen, Fluo-8 calcium fluorescence, CHO RD-HGA16 cells | antagonist | inhibition, % at 3 µM | 1.5% of 360,000 active | AID 624466, 2012;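 active means inhibition above a per-plate cutoff, the mean inhibition of test compounds on that plate plus 3 SD, cut at about 49% in these data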;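 further: 0% = DMSO plus EC80 beta-PEA response and 100% = DMSO alone without agonist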
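Material: CHO RD-HGA16 cells bearing hTAAR1; compound dosing: one-point dosing, 3 µM nominal final; schedule: dye loading 75 min at 37 °C, then 30 min room temperature; measured by: calcium fluorescence with Fluo-8; control set: vehicle and agonist controls; replication: n of 1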
OX1R antag-2: OX1R (HCRTR1) antagonists, primary screen, fluorescence, CHO/OX1R cells, Fluo-8 calcium, orexin A. Fluo-8 calcium fluorescence. inhibition, % at 5 µM. 0.43% of 330,000 active;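 active means inhibition above its plate's threshold, mean inhibition of all tested compounds on the plate plus 3 SD, cut at about 37% in these data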;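 further: 0% = orexin A challenge wells and 100% = SB-334867-A antagonist wells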
GPR7 antagonist: GPR7 receptor antagonists, primary screen, cell-based, fluorescence, single concentration; Neuropeptides B/W receptor type 1 (Homo sapiens), P48145; GPR7-expressing cells, fluorescence antagonist assay; inhibition, % at 4.4 µM; 1.1% of 290,000 active; in the data active means inhibition above about 16%, passing the limit was not always enough;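 further: cells stimulated with the agonist NPW; 0% = agonist with vehicle and 100% = vehicle without agonist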
Target sequence (P48145 whole entry, looked up): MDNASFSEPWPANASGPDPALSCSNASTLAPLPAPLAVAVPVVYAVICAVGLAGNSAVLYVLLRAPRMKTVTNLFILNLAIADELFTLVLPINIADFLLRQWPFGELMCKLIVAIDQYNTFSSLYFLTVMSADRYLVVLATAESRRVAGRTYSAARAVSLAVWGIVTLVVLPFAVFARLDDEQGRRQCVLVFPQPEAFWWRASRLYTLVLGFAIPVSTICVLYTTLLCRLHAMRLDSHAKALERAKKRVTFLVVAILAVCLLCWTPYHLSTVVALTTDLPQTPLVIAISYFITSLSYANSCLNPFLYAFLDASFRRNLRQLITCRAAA
GPR7 antag conf: GPR7 receptor antagonists, confirmation, cell-based, fluorescence, single concentration; 52% of 2,400 active; AID 1952, 2009; GPR7-expressing cells, calcium fluorescence antagonist mode; shares compounds with GPR7 antagonist; inhibition, % at 4.4 µM; in the data active means inhibition above about 24%;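 further: stimulated with the GPR7 agonist NPW; 0% = agonist plus vehicle and 100% = vehicle alone without agonist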
MCHR1 antagonist: MCHR1 antagonists in cells, counter-screen for GPR7 antagonist project, cell-based, fluorescence, human; MCHR1-expressing cells, fluorescence antagonist assay; 62% of 2,400 active; inhibition, % at 4.4 µM; shares compounds with GPR7 antagonist; in the data active means inhibition above about 22%;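 further: 0% = vehicle with agonist and 100% = vehicle without agonist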
The depositor's hits bear a star; . = no result shown.

SMILES | TAAR1 ag | CHO parental Ca | OX1R antag-1 | TAAR1 antagonist | OX1R antag-2 | GPR7 antagonist | GPR7 antag conf | MCHR1 antagonist
CCOC1=C2[C@H](c3ccccc3)N(S(=O)(=O)c3ccc(C)cc3)[C@H](C(C)C)[C@H]2C(C#N)(C#N)C(C#N)(C#N)C1 | 1 | . | . | -16 | . | . | . | .
COc1ccc(C(=O)C(=O)N2CCN(C(=O)c3ccccc3C(F)(F)F)CC2)cc1OC | 0 | . | . | -20 | . | . | . | .
COc1ccc(NC(=O)/C(C#N)=C\c2ccc(Br)o2)cc1 | 7 | 9 | 24 | -5 | 0 | -10 | . | .
CN1C(=O)[C@@]2(C3=C(CCCC3=O)OC3=C2C(=O)CC(C)(C)C3)c2ccccc21 | 0 | . | . | -18 | . | . | . | .
Cn1cccc1C(=O)NC(=O)COC(=O)CNC(=O)CNC(=O)c1ccc(Cl)cc1Cl | 3 | -22 | 16 | 5 | -10 | 27* | 8 | 1
CCc1cnc(Nc2nc(C(N)Cc3ccc(F)cc3)cs2)nc1 (configuration not stated) | 35 | . | . | -5 | . | . | . | .
Cc1cc(C)cc(NC(=O)C2CCN(S(=O)(=O)c3ccc4c(c3)NC(=O)C(C)S4)CC2)c1 (configuration not stated) | 0 | 24 | 17 | 28 | 14 | 30* | 25* | 46*
CN=c1scc(-c2ccc(F)cc2)n1/N=C/c1ccc(O)c(O)c1 | 8 | . | . | 9 | . | 23* | 33* | 13
CCN(CC(=O)Nc1c(F)cccc1F)C(=O)c1ccc2c(c1)S(=O)(=O)N=C1CCCCCN12 | 0 | -11 | 6 | 3 | -6 | . | . | .
CCOc1cccc(C=NNC(=O)C(=O)Nc2cccc(C(F)(F)F)c2)c1O | 6 | . | . | 14 | . | . | . | .
COc1ccc(-c2cc(C)no2)cc1S(=O)(=O)N1CCOc2ccccc21 | -1 | -13 | 17 | -10 | 0 | 23* | 13 | 18
O=C(O)C1CCCCN1c1ccccc1[N+](=O)[O-] (configuration not stated) | 3 | . | . | -12 | . | . | . | .
COC(=O)CCN(C1CCCCC1)S(=O)(=O)c1ccc(S(=O)(=O)NC2CCCCC2)cc1 | 18 | 4 | 13 | 1 | -16 | 40* | 51* | 32*
CC(C)C(=O)N1CCC1(C)C(=O)Nc1cccc(Oc2ccccc2)c1 (configuration not stated) | 0 | . | . | -16 | . | . | . | .
CCCCN(C)C(=O)c1nc2ccccn2c1CN1CCN(C/C=C/c2ccccc2)CC1 | 3 | -10 | 16 | 15 | -17 | 26* | 29* | 21
CC(=O)c1ccc(COC(=O)Cc2ccc([N+](=O)[O-])cc2)cc1 | 2 | -3 | 21 | 26 | 2 | 30* | 39* | 52*
CCN(CC)C(=O)C1=C(C)N(CCCN2CCCC2=O)C(=O)C(CC(=O)NCCc2ccccn2)C1 (configuration not stated) | 10 | . | . | -25 | . | . | . | .
CCOC(Cn1ccc(=O)[nH]c1=O)OCC | 2 | 1 | 5 | -10 | -6 | 27* | 0 | 14
O=C(NN=C1CCCC1)c1ccccc1OCCOc1ccccc1 | 8 | -22 | 5 | 17 | -4 | 22* | 15 | 27*
CCn1c(O)c(C=Nc2ccccc2)sc1=S | 9 | -14 | 59* | 17 | -21 | -1 | . | .
COc1ccc([N+](=O)[O-])cc1N(CC(O)CN(CC(C)C)CC(C)C)S(=O)(=O)c1ccccc1 (configuration not stated) | 0 | -39 | 5 | -2 | -26 | 34* | 45* | 54*
Cc1nn(C)c(C)c1NC(=O)Nc1ccc(Cl)c(Cl)c1 | 12 | 44* | 26 | -2 | 20 | 5 | . | .
CC(C)c1ccc(C(=O)Nc2nnc(S(=O)(=O)N3CCCCC3)s2)cc1 | -2 | -8 | 13 | -6 | -15 | 67* | -8 | 27*
COc1ccc(CN2CCN(C(=O)c3c(-c4ccccc4)noc3C)CC2)cc1F | 4 | -13 | 2 | -1 | -5 | . | . | .
CCOc1ccc(N=c2oc3cc(O)ccc3cc2C(=O)NCC2CCCO2)cc1 (configuration not stated) | 0 | -4 | 20 | 17 | -12 | 3 | . | .
SMILES | TAAR1 ag | CHO parental Ca | OX1R antag-1 | TAAR1 antagonist | OX1R antag-2 | GPR7 antagonist | GPR7 antag conf | MCHR1 antagonist
CCCC(CCC)C(=O)Nc1ccc2c(c1)N(C(=O)CN1CCN(C)CC1)c1ccccc1CC2 | 3 | -16 | 31 | 8 | -15 | 58* | 39* | 22*
CCCCN1C(=O)C(CC(=O)NCc2cccc3ccccc23)CC(C(=O)N(C)C)=C1C (configuration not stated) | 1 | . | . | 2 | . | . | . | .
COC(=O)c1ccccc1NC(=O)CN1C(=O)CSC1=O | 7 | -6 | 35 | 1 | -17 | -2 | . | .
CC(NCc1cc(Br)ccc1OCC(=O)NCc1ccccc1)c1ccccc1 (configuration not stated) | 26 | -17 | 15 | -7 | 5 | 30* | 34* | 40*
CCc1nc2ccc(C(=O)N(C)CCN(C)C)cn2c1N(C)CCC(C)C | 2 | . | . | -16 | . | . | . | .
CCCCCc1ccc(-c2cn(Cc3ccc([N+](=O)[O-])cc3)nn2)cc1 | . | -5 | 18 | . | -20 | 33* | 37* | 57*
COc1ccccc1Cn1c(=S)[nH]c2cc(C(=O)N3CCC(C(N)=O)CC3)ccc2c1=O | 3 | -10 | 16 | -20 | -9 | 25* | 7 | 12
O=C(N/N=C/c1cc([N+](=O)[O-])ccc1O)c1cccc2ccccc12 | -1 | 28 | 32 | -3 | 13 | 27* | 5 | 7
Cc1nc2ccc(C(=O)N3CCCC(CO)(Cc4ccc(F)cc4F)C3)cc2nc1C (configuration not stated) | 6 | -19 | 11 | 4 | -35 | 32* | -10 | 12
CC(C)n1c(O)c(N=NC(=O)CNC(=O)Cc2ccc(Cl)cc2)c2ccccc21 | 2 | -28 | 6 | 18 | -25 | -19 | . | .
CC1CC(C)CN(CCCNC(=O)C2CCCN(c3ncnc4c3nc3n4CCCCC3)C2)C1 (configuration not stated) | 3 | -27 | 17 | -17 | -19 | 28* | -8 | 10
